According to ChEMBL document CHEMBL4665633, “Cereblon versus VHL: Hijacking E3 ligases against each other using PROTACs” (Bioorg Med Chem, 2019):

Key:
Format in all cases: cell-based
[1] = target: T1, Protein cereblon/von Hippel-Lindau disease tumor suppressor (Homo sapiens, UniProt P40337+Q96SW2); test: Protac activity at VHL/CRBN in HEK293 cells assessed as CRBN protein abundance at 50 nM after 4 hrs by Western blot analysis relative to DMSO
In short: (§1)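 HEK293 cells (DMEM, 10% FBS, penicillin/streptomycin, L-glutamine; 37 °C, 5% CO2; ≤30 passages) seeded at 1 × 10⁶ per well overnight, then treated with compound at 0.1% v/v final DMSO. Cells were lysed in RIPA with protease inhibitors and benzonase, then clarified. Equal Bradford-quantified protein was immunoblotted for CRBN/VHL. Bands were normalised to β-tubulin and expressed as % of mean 0.1% DMSO vehicle.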

[2] = target: T1, Protein cereblon/von Hippel-Lindau disease tumor suppressor; test: Protac activity at VHL/CRBN in human HeLa cells assessed as pVHL30 protein abundance at 5 nM after 4 hrs by Western blot analysis relative to DMSO
In short: (§2)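 HeLa cells (5 × 10⁵, DMEM + 10% FBS, 37 °C, 5% CO₂, ≤30 passages) seeded overnight, then treated 4 h with compound at single or graded concentrations (0.1% v/v DMSO final). RIPA lysates equalised by Bradford; SDS-PAGE and anti-CRBN/anti-VHL immunoblots; bands normalised to β-tubulin and expressed as % of mean DMSO vehicle. DC₅₀ from fit of band intensity versus log[concentration].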

[3] = target: T1, Protein cereblon/von Hippel-Lindau disease tumor suppressor; test: Protac activity at VHL/CRBN in HEK293 cells assessed as pVHL30 protein abundance at 50 nM after 4 hrs by Western blot analysis relative to DMSO; in short: as §1
[4] = target: T1, Protein cereblon/von Hippel-Lindau disease tumor suppressor; test: Protac activity at VHL/CRBN in human HeLa cells assessed as pVHL30 protein abundance at 500 nM after 4 hrs by Western blot analysis relative to DMSO; in short: as §2
[5] = target: T1, Protein cereblon/von Hippel-Lindau disease tumor suppressor; test: Protac activity at VHL/CRBN in human HeLa cells assessed as pVHL19 protein abundance at 50 nM after 4 hrs by Western blot analysis relative to DMSO; in short: as §2
[6] = target: T1, Protein cereblon/von Hippel-Lindau disease tumor suppressor; test: Protac activity at VHL/CRBN in HEK293 cells assessed as pVHL19 protein abundance at 5 nM after 4 hrs by Western blot analysis relative to DMSO; in short: as §1
[7] = target: T1, Protein cereblon/von Hippel-Lindau disease tumor suppressor; test: Protac activity at VHL/CRBN in human HeLa cells assessed as CRBN protein abundance at 5 nM after 4 hrs by Western blot analysis relative to DMSO; in short: as §2
[8] = target: T1, Protein cereblon/von Hippel-Lindau disease tumor suppressor; test: Protac activity at VHL/CRBN in human HeLa cells assessed as CRBN protein abundance at 1000 nM after 4 hrs by Western blot analysis relative to DMSO; in short: as §2
[9] = target: T1, Protein cereblon/von Hippel-Lindau disease tumor suppressor; test: Protac activity at VHL/CRBN in HEK293 cells assessed as pVHL19 protein abundance at 10 nM after 4 hrs by Western blot analysis relative to DMSO; in short: as §1
[10] = target: T1, Protein cereblon/von Hippel-Lindau disease tumor suppressor; test: Protac activity at VHL/CRBN in HEK293 cells assessed as pVHL30 protein abundance at 10000 nM after 4 hrs by Western blot analysis relative to DMSO; in short: as §1

T1 sequence (P40337 whole entry, looked up): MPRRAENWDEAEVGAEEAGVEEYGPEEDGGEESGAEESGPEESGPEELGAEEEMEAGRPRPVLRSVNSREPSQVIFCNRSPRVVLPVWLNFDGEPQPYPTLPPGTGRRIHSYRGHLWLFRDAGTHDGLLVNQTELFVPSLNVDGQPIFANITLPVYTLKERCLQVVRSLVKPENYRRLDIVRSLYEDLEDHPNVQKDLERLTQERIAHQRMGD
T1 sequence (Q96SW2 whole entry, looked up): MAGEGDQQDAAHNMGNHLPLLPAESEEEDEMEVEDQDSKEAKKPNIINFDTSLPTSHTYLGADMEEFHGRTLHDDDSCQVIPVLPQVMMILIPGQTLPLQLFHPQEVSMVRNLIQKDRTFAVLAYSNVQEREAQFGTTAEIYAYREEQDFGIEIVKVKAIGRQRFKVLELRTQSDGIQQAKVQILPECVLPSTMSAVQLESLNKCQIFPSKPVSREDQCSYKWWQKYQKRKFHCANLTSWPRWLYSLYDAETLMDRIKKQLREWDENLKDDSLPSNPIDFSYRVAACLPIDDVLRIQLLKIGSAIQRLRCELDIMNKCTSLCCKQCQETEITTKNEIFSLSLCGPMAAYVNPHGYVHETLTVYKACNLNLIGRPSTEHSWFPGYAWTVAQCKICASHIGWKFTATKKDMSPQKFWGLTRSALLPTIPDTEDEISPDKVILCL

- Activity [1]: 91%
- Activity [2]: 61%
- Activity [3]: 133%
- Activity [4]: 83%
- Activity [5]: 95%
- Activity [6]: 108%
- Activity [7]: 85%
- Activity [8]: 25%
- Activity [9]: 110%
- Activity [10]: 128%
SMILES: Cc1ncsc1-c1ccc(CNC(=O)[C@@H]2C[C@@H](O)CN2C(=O)[C@@H](NC(=O)COCCCCCOCCOCCCCCOCC(=O)NCCNc2cccc3c2C(=O)N(C2CCC(=O)NC2=O)C3=O)C(C)(C)C)cc1 (stereo not given in full)
